The source of these data is ChEMBL document CHEMBL1157808, “Synthesis and biological evaluation of phenolic 4,5-dihydroisoxazoles and 3-hydroxy ketones as estrogen receptor alpha and beta agonists” (Bioorg Med Chem, 2010).

The target in experiment [1] is Estrogen receptor beta (Homo sapiens) (UniProt Q92731). Nature of the experiment: Agonist activity at ERbeta expressed in HEK293 cells at 10 uM after 24 hrs by luciferase reporter gene assay relative to 3,17-beta-estradiol. Type of experiment: functional, cell-based. Put shortly: (§1)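 HEK293 cells (no endogenous ER) in phenol-free DMEM with 5% delipidated FBS were transfected for 4 h with 5 ng ERα or ERβ expression vector, 75 ng pERE2TATA-LUC reporter and 20 ng pCMVβ. Cells then received 10 μM compound, 10 nM E2 or vehicle (0.1% v/v) for 24 h. Luciferase was normalized to β-galactosidase and expressed as 100% × (test − vehicle)/(E2 − vehicle). Values are means of at least three independent transfections.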
On the technique in general: In a reporter assay the amount or activity of a reporter protein is the signal.

The target in experiment [2] is T1, Estrogen receptor (Homo sapiens) (UniProt P03372).
T1 sequence (whole entry): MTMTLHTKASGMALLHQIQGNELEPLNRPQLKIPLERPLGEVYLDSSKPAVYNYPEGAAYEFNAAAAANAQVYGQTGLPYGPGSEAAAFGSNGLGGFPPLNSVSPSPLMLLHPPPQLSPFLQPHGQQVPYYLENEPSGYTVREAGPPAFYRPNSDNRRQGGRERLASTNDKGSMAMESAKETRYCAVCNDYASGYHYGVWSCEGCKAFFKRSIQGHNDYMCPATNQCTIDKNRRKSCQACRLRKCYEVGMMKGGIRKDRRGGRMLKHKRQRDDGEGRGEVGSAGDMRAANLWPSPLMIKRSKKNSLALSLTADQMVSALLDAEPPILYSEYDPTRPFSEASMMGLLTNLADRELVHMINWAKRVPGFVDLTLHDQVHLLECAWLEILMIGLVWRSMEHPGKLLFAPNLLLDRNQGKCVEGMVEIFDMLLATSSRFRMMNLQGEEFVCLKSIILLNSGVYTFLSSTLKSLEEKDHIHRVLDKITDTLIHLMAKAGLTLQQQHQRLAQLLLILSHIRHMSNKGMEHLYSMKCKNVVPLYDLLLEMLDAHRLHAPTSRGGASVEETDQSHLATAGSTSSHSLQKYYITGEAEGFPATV
Nature of the experiment: Agonist activity at ERalpha expressed in HEK293 cells at 10 uM after 24 hrs by luciferase reporter gene assay relative to 3,17-beta-estradiol. Format: functional, cell-based. In short, it runs like this:
as §1

For a further experiment, the species on record is Homo sapiens. Nature of the experiment: Selectivity ratio of relative binding affinity for human ERalpha to relative binding affinity for human ERbeta. Put shortly:
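COS-1 cells in DMEM with 10% delipidated FBS were transfected for 24 h with human ERα or ERβ vector (pSG5-hERα/β). Cells were washed, lysed in 0.5 M NaOH at 56 °C for 15 min and counted by scintillation, with nonspecific binding subtracted.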

Experiment [3] deals with T1, Estrogen receptor (Homo sapiens). Nature of the experiment: Induction of ERalpha-mediated pS2 gene expression in human MCF7 cells at 10 nM after 24 hrs by real-time quantitative PCR analysis. Type of experiment: cell-based. In short, it runs like this: (§2)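 MCF-7 cells were grown overnight in phenol red-free DMEM with 5% charcoal-stripped FBS. They were then exposed to ligand at 10 nM final or to solvent for 6 h or 24 h. Total RNA was extracted and reverse-transcribed. pS2 mRNA was measured by TaqMan real-time qPCR with RPLPO as reference and reported as fold change relative to control.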

The target is the same in experiment [4]. Nature of the experiment: Induction of ERalpha-mediated pS2 gene expression in human MCF7 cells at 10 uM after 24 hrs by real-time quantitative PCR analysis. Type of experiment: cell-based.
For experiment [5] the target is unchanged. Nature of the experiment: Antagonist activity at ERalpha in human MCF7 cells assessed as decrease in 3,17-beta-estradiol-induced pS2 gene expression at 1 uM after 24 hrs by real-time quantitative PCR analysis. Type of experiment: functional, cell-based. In short, it runs like this: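 Competition format: MCF-7 cells were first grown overnight in phenol red-free DMEM with 5% charcoal-stripped FBS. They were then co-treated for 24 h with 10 nM E2 plus 1 μM compound. Total RNA was extracted and pS2 mRNA was quantified by TaqMan real-time qPCR, normalized to RPLPO.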

Experiment [6] has the same target. Nature of the experiment: Ratio of compound to 3,17-beta-estradiol binding affinity at ERalpha expressed in COS-1 cells.
For experiment [7] the target is unchanged. Nature of the experiment: Induction of ERalpha-mediated pS2 gene expression in human MCF7 cells at 10 nM after 6 hrs by real-time quantitative PCR analysis relative to control. Type of experiment: cell-based. Put shortly:
as §2

The nature of experiment [8]: Selectivity for ERalpha over ERbeta.

Calls of active or inactive are those of the source. The calls are words filed in the database; no cut-off is given here.

Estrogen receptor beta (Homo sapiens), sequence (Q92731 whole entry): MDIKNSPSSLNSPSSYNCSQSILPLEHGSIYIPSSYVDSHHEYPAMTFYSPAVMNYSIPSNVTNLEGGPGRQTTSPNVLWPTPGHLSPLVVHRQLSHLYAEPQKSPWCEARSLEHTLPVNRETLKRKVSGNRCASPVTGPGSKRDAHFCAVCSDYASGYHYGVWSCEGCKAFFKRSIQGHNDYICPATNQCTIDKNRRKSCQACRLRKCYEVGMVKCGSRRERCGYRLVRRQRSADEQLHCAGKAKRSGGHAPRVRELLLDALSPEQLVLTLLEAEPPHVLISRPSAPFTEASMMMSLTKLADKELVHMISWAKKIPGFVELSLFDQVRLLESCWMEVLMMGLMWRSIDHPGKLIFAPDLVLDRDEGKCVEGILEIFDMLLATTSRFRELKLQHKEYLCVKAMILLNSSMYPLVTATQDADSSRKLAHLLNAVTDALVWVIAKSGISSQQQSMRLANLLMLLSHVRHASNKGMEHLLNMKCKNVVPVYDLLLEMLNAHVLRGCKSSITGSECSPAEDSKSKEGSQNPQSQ

For orientation: inhibition means the relative decrease from the control value, in per cent. As to `O=C(CCCc1ccc(O)cc1)CC(O)c1ccccc1` (single isomer, unassigned; 50a), the Activity in [1] was determined as 170%; in experiment [2] it was 139%. Moreover, the values for the Ratio (in the experiment filed under Homo sapiens; in experiment [6]) were 4 and 2, respectively. Also, the outcome in experiment [3] and in experiment [4] was inactive. Also, the inhibition in experiment [5] is 23%.
Take `CC(O)(CC(=O)CCCc1ccc(O)cc1)c1ccccc1` (racemic): the values for the Activity in experiment [1] and in experiment [2] were 103% and 90.9%, respectively. Besides, the Ratio in the experiment listed under Homo sapiens is 8.
As for `CC1(c2ccccc2)CC(CCCc2ccc(O)cc2)=NO1` (single isomer, unassigned; 46a), the Activity in experiment [1] was -0.9%; in [2], 14.4%. In addition, in the experiment listed under Homo sapiens, the Ratio amounted to 13.
The like results for `O=C(CCc1ccc(O)cc1)CC(O)Cc1ccccc1` (racemic) were, in that order, 107%, 55% and 0.2.
As for `c1ccc(CCCC2=NOC(c3ccccc3)C2)cc1` (stereo in doubt; 43b), the figures for the Activity in experiment [1] and in [2] were 17.2% and 11.5%, respectively. Further, in the experiment listed under Homo sapiens, the Ratio turned out to be 1.
Take `O=C(CCCc1ccc(O)cc1)CC(O)c1ccccc1` (single isomer, unassigned; 50b): the Activity in experiment [1] turned out to be 155%; in experiment [2], 140%. For the same compound, the Ratio in the experiment filed under Homo sapiens is 5. In experiment [3], the outcome was Active. For the same compound, the inhibition in experiment [5] amounted to 29%.
As for `CC1(c2ccccc2)CC(CCCc2ccc(O)cc2)=NO1` (single isomer, unassigned; 46b), the Activity in experiment [1] was determined as 10.6%; in experiment [2], 13.6%. In addition, in the experiment listed under Homo sapiens, the Ratio worked out at 1.
The like results for `O=C(CCc1cccc(O)c1)CC(O)CCc1ccccc1` (racemic) were, in that order, 48.1%, 87.3% and 106.
For `CC1(c2ccccc2)CC(CCCc2ccccc2)=NO1` (racemic), the Activity in [1] came to 15.5%; in experiment [2], 69.5%. Also, in the experiment filed under Homo sapiens, the Ratio is 1.5.
For `O=C(CCCc1ccc(O)cc1)CC(O)Cc1ccccc1` (racemic), the Activity turned out to be 82.3% in [1] and 105% in experiment [2]. In addition, in the experiment listed under Homo sapiens, the Ratio is 11.
As to `Oc1ccc(CCCC2=NOC(c3ccccc3)C2)cc1` (single isomer, unassigned; 45b), the Activity came out at 77.1% in experiment [1] and 65% in experiment [2]. In addition, the Ratio in the experiment listed under Homo sapiens is 41. Moreover, the result in [3] and in experiment [4] was inactive. Moreover, the inhibition in [5] amounted to 27%.
For the compound `CC(O)(CC(=O)CCCc1ccccc1)c1ccccc1` (racemic), the Activity in experiment [1] amounted to 15.1%; in experiment [2] it was 83.3%. In the experiment filed under Homo sapiens, the Ratio came to 2.
`Oc1ccc(CCCC2=NOC(c3ccccc3)C2)cc1` (single isomer, unassigned; 45a): the results for the Activity in experiment [1] and in [2] were 44.7% and 104%, respectively. In the experiment listed under Homo sapiens, the Ratio amounted to 157. Besides, in [3], the outcome was inactive. The compound also had a fold change (FC) in [7] of 1.8. In addition, the inhibition in experiment [5] was determined as 32%. In addition, in [8], the Selectivity ratio is 2.
Consider `Oc1ccc(CCC2=NOC(Cc3ccccc3)C2)cc1` (single isomer, unassigned; 3b), for which the figures for the Activity in experiment [1] and in experiment [2] were 41.5% and 24.3%, respectively. Further, the Ratio in the experiment filed under Homo sapiens worked out at 0.5.
For `O=C(CCCc1ccccc1)CC(O)c1ccccc1` (single isomer, unassigned), the Activity in experiment [1] stood at 28.2%; in experiment [2] it was 59.3%. Also, the Ratio in the experiment listed under Homo sapiens is 5.
The like results for `O=C(CCc1ccc(O)cc1)CC(O)CCc1ccccc1` (racemic) were, in that order, 10.1%, 46.8% and 0.3.
